Measurements published in ChEMBL document CHEMBL3232838, “Synthesis, crystal structure and biological evaluation of some novel 1,2,4-triazolo[3,4-b]-1,3,4-thiadiazoles and 1,2,4-triazolo[3,4-b]-1,3,4-thiadiazines” (Eur J Med Chem, 2014).

Test system: not listed separately
Assay: Anticancer activity against Syrian golden hamster BHK21 cells at 10 uM after 48 hrs by SRB assay
Assay type: functional
Details: Mesocricetus auratus, BHK-21, 48 h; read-out: GI
Method in brief: (§1)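 RPMI-1640 culture with 10% heat-inactivated FBS, 2 mM glutamine, 1 mM pyruvate and penicillin/streptomycin at 37 °C, 5% CO2. Cells per 96-well well: H157 10⁴, BHK-21 5×10⁴. After 24 h, monolayers were exposed to 100, 10, 1 or 0.1 µM compound for 48 h, with vincristine as standard. Cells were fixed in cold 50% TCA (4 °C, 1 h) and stained with 0.4% SRB in 1% acetic acid (30 min). Dye was dissolved in 10 mM Tris and read at A490 minus A630. Read-out was percent inhibition.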

| SMILES | inhibition of growth at 10 µM [%] |
| --- | --- |
| Cc1ccc(C2=Nn3c(nnc3-c3ccncc3)SC2)cc1 | 68.7 |
| COc1cccc(C2=Nn3c(nnc3-c3ccncc3)SC2)c1 | 69.9 |
| Clc1cccc(C2=Nn3c(nnc3-c3ccncc3)SC2)c1 | 53.3 |
| Clc1ccc(C2=Nn3c(nnc3-c3ccncc3)SC2)cc1Cl | 59.4 |

Test system: not listed separately
Assay: Anticancer activity against Syrian golden hamster BHK21 cells at 100 uM after 48 hrs by SRB assay
Assay type: functional
Details: Mesocricetus auratus, BHK-21, 48 h; read-out: GI
Method in brief: as §1

| SMILES | inhibition of growth at 100 µM [%] |
| --- | --- |
| Cc1ccc(C2=Nn3c(nnc3-c3ccncc3)SC2)cc1 | 72.6 |
| COc1cccc(C2=Nn3c(nnc3-c3ccncc3)SC2)c1 | 73.3 |
| Clc1cccc(C2=Nn3c(nnc3-c3ccncc3)SC2)c1 | 56.4 |
| Clc1ccc(C2=Nn3c(nnc3-c3ccncc3)SC2)cc1Cl | 63.5 |

Target: Intestinal-type alkaline phosphatase (Bos taurus, UniProt P19111)
Sequence (P19111 whole entry): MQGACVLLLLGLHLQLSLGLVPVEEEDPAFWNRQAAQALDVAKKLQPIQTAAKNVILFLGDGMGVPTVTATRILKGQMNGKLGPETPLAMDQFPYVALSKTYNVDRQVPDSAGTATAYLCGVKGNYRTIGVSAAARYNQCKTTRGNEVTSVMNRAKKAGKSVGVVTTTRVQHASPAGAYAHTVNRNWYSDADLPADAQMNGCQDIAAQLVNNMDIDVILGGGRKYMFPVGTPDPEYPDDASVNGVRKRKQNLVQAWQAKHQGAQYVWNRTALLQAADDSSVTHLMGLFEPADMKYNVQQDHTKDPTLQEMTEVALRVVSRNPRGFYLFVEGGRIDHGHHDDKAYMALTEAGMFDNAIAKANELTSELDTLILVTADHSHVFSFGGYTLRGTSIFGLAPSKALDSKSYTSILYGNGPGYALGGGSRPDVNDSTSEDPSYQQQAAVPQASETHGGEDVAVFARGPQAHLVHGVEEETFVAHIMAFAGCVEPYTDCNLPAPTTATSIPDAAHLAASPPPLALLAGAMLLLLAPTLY
Assay: (§2) Inhibition of calf intestinal alkaline phosphatase using p-nitrophenyl phosphate as substrate preincubated for 10 mins before substrate addition after 30 mins
Details: not given

| SMILES | IC50 [µM] |
| --- | --- |
| Clc1ccc(C2=Nn3c(nnc3-c3ccncc3)SC2)cc1Cl | 1.32 |

Target: Intestinal-type alkaline phosphatase (Bos taurus) (UniProt P19111)
Sequence (P19111 20-506 limits assumed): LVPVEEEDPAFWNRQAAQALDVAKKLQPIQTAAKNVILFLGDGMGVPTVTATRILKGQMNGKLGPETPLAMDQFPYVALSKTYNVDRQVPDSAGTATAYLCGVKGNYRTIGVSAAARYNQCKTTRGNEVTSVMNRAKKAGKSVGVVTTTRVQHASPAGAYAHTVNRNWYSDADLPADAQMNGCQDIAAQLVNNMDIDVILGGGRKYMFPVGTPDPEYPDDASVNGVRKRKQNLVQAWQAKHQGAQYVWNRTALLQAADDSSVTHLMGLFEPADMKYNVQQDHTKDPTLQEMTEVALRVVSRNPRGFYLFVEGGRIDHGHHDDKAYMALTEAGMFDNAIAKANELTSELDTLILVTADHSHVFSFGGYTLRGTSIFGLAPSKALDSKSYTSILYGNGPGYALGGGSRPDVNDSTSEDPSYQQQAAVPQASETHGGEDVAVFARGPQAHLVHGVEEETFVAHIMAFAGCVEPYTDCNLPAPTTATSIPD
Assay: as §2
Parameters: concentration or dose not given beside the values
Details: not given

| SMILES | inhibition [%] |
| --- | --- |
| Cc1ccc(C2=Nn3c(nnc3-c3ccncc3)SC2)cc1 | 35.7 |
| COc1cccc(C2=Nn3c(nnc3-c3ccncc3)SC2)c1 | 38.5 |
| Clc1cccc(C2=Nn3c(nnc3-c3ccncc3)SC2)c1 | 48 |

Target: Acetylcholinesterase (Electrophorus electricus, UniProt O42275)
Sequence (O42275 whole entry): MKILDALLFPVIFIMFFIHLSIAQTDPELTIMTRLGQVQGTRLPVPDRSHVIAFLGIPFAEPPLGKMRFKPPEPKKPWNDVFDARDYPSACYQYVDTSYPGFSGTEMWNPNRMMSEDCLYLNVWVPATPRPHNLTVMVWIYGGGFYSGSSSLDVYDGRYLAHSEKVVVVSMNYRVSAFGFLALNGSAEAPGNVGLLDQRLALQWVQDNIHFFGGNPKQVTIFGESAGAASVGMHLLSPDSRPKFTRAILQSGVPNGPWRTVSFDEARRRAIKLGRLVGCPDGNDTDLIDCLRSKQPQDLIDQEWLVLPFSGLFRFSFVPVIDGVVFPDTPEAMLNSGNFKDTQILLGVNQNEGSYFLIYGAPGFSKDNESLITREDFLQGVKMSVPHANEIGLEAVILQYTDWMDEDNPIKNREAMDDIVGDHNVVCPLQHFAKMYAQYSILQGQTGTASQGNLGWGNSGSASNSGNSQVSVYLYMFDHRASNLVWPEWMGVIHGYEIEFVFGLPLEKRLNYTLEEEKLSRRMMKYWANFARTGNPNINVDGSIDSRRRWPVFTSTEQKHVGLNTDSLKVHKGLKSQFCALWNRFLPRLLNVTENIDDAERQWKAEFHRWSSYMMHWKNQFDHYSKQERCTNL
Assay: (§3) Inhibition of electric eel acetylcholinesterase using acetylthiocholine iodide as substrate preincubated for 10 mins before substrate addition after 15 mins by Ellman's method
Details: not given

| SMILES | IC50 [µM] |
| --- | --- |
| COc1cccc(C2=Nn3c(nnc3-c3ccncc3)SC2)c1 | 23.8 |
| Clc1cccc(C2=Nn3c(nnc3-c3ccncc3)SC2)c1 | 22.7 |

Target: Acetylcholinesterase (Electrophorus electricus) (UniProt O42275)
Sequence (O42275 24-633 limits assumed): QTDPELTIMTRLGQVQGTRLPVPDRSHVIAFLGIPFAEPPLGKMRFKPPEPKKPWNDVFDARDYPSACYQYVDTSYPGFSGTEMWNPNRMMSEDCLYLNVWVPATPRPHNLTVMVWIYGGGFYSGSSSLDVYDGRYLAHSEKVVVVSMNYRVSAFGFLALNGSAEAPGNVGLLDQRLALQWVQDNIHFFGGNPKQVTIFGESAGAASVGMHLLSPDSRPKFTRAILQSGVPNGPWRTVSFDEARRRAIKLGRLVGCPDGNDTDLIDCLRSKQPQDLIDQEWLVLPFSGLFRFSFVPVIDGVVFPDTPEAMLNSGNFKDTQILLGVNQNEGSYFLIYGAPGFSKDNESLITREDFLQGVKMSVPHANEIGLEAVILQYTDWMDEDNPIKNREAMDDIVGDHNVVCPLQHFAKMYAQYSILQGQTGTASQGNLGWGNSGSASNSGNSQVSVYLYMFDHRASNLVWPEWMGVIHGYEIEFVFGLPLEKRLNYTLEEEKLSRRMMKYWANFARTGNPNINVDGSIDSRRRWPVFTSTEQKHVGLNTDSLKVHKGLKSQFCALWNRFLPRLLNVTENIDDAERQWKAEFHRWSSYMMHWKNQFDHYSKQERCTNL
Assay: as §3
Details: not given

| SMILES | inhibition [%] |
| --- | --- |
| Cc1ccc(C2=Nn3c(nnc3-c3ccncc3)SC2)cc1 | 46.1 |
| Clc1ccc(C2=Nn3c(nnc3-c3ccncc3)SC2)cc1Cl | 46 |

Test system: Leishmania major
Assay: Antileishmanial activity against promastigote form of Leishmania major at 0.1 uM after 72 hrs by MTT assay
Assay type: functional
Details: not given
Method in brief: (§4)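 Log-phase promastigotes grown at 25 °C in phenol-red-free D-MEM/F-12 with 10% heat-inactivated FBS, washed in PBS, seeded at 2.5×10⁶/mL (100 µL/well). Compounds in triplicate wells, 72 h at 25 °C; amphotericin B standard. MTT (5 mg/mL stock) 3 h, stopped with 50% isopropanol/10% SDS, OD570 minus 690. Percent inhibition vs control; mean ± SEM of three independent experiments.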

| SMILES | inhibition at 0.1 µM [%] |
| --- | --- |
| Cc1ccc(C2=Nn3c(nnc3-c3ccncc3)SC2)cc1 | 34.5 |
| COc1cccc(C2=Nn3c(nnc3-c3ccncc3)SC2)c1 | 29.3 |
| Clc1cccc(C2=Nn3c(nnc3-c3ccncc3)SC2)c1 | 31.7 |
| Clc1ccc(C2=Nn3c(nnc3-c3ccncc3)SC2)cc1Cl | 49.3 |

Test system: NCI-H157
Assay: Anticancer activity against human NCI-H157 cells at 100 uM after 48 hrs by SRB assay
Assay type: functional
Details: NCI-H157, 48 h, read-out: GI
Method in brief: as §1

| SMILES | inhibition of growth at 100 µM [%] |
| --- | --- |
| Cc1ccc(C2=Nn3c(nnc3-c3ccncc3)SC2)cc1 | 63.8 |
| COc1cccc(C2=Nn3c(nnc3-c3ccncc3)SC2)c1 | 54.4 |
| Clc1cccc(C2=Nn3c(nnc3-c3ccncc3)SC2)c1 | 67.4 |
| Clc1ccc(C2=Nn3c(nnc3-c3ccncc3)SC2)cc1Cl | 72.1 |

Test system: NCI-H157
Assay: Anticancer activity against human NCI-H157 cells at 10 uM after 48 hrs by SRB assay
Assay type: functional
Details: NCI-H157, 48 h, read-out: GI
Method in brief: as §1

| SMILES | inhibition of growth at 10 µM [%] |
| --- | --- |
| Cc1ccc(C2=Nn3c(nnc3-c3ccncc3)SC2)cc1 | 57.3 |
| COc1cccc(C2=Nn3c(nnc3-c3ccncc3)SC2)c1 | 51.1 |
| Clc1cccc(C2=Nn3c(nnc3-c3ccncc3)SC2)c1 | 63.8 |
| Clc1ccc(C2=Nn3c(nnc3-c3ccncc3)SC2)cc1Cl | 67.4 |

Test system: Leishmania major
Assay: Antileishmanial activity against promastigote form of Leishmania major at 1 uM after 72 hrs by MTT assay
Assay type: functional
Details: not given
Method in brief: as §4

| SMILES | inhibition at 1 µM [%] |
| --- | --- |
| Cc1ccc(C2=Nn3c(nnc3-c3ccncc3)SC2)cc1 | 37.7 |
| COc1cccc(C2=Nn3c(nnc3-c3ccncc3)SC2)c1 | 32.3 |
| Clc1cccc(C2=Nn3c(nnc3-c3ccncc3)SC2)c1 | 34.6 |
| Clc1ccc(C2=Nn3c(nnc3-c3ccncc3)SC2)cc1Cl | 52.3 |

Test system: Leishmania major
Assay: Antileishmanial activity against promastigote form of Leishmania major at 100 uM after 72 hrs by MTT assay
Assay type: functional
Details: not given
Method in brief: as §4

| SMILES | inhibition at 100 µM [%] |
| --- | --- |
| Cc1ccc(C2=Nn3c(nnc3-c3ccncc3)SC2)cc1 | 43.9 |
| COc1cccc(C2=Nn3c(nnc3-c3ccncc3)SC2)c1 | 38.6 |
| Clc1cccc(C2=Nn3c(nnc3-c3ccncc3)SC2)c1 | 41.8 |
| Clc1ccc(C2=Nn3c(nnc3-c3ccncc3)SC2)cc1Cl | 59.8 |

Target: Cholinesterase (Homo sapiens, UniProt P06276)
Sequence (P06276 whole entry): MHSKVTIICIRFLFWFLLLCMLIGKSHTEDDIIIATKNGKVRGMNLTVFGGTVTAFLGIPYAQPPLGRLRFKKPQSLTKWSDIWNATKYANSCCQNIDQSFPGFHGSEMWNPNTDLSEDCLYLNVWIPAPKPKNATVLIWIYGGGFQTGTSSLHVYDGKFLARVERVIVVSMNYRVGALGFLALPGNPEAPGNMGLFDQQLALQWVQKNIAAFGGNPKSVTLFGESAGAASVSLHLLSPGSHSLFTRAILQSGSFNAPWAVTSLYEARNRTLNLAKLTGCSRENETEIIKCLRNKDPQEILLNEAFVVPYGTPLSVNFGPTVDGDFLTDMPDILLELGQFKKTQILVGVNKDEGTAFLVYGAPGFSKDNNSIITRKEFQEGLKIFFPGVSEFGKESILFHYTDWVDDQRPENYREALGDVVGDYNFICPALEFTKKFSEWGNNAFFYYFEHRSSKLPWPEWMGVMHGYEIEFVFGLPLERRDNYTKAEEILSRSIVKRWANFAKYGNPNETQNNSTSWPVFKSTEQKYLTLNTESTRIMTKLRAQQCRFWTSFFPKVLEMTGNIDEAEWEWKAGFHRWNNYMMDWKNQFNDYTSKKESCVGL
Assay: Inhibition of human BChE using butyrylthiocholine iodide as substrate preincubated for 10 mins before substrate addition after 15 mins by Ellman's method
Details: not given
Method in brief: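 Ellman assay in 50 mM Tris-HCl, 0.1 M NaCl, 0.02 M MgCl2, pH 8.0, with DMSO at 1% final. hBChE (3.4 U/mg) is preincubated with compound for 10 min at 25 °C. Blanks lack enzyme or substrate. IC50 from linear regression.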

| SMILES | IC50 [µM] | inhibition [%] |
| --- | --- | --- |
| Cc1ccc(C2=Nn3c(nnc3-c3ccncc3)SC2)cc1 | 26.1 |  |
| COc1cccc(C2=Nn3c(nnc3-c3ccncc3)SC2)c1 |  | 28.9 |
| Clc1cccc(C2=Nn3c(nnc3-c3ccncc3)SC2)c1 | 39.4 |  |
| Clc1ccc(C2=Nn3c(nnc3-c3ccncc3)SC2)cc1Cl | 12.2 |  |

Test system: Leishmania major
Assay: Antileishmanial activity against promastigote form of Leishmania major at 10 uM after 72 hrs by MTT assay
Assay type: functional
Details: not given
Method in brief: as §4

| SMILES | inhibition at 10 µM [%] |
| --- | --- |
| Cc1ccc(C2=Nn3c(nnc3-c3ccncc3)SC2)cc1 | 39.8 |
| COc1cccc(C2=Nn3c(nnc3-c3ccncc3)SC2)c1 | 35.2 |
| Clc1cccc(C2=Nn3c(nnc3-c3ccncc3)SC2)c1 | 38.3 |
| Clc1ccc(C2=Nn3c(nnc3-c3ccncc3)SC2)cc1Cl | 56.4 |

Test system: NCI-H157
Assay: Anticancer activity against human NCI-H157 cells at 0.1 uM after 48 hrs by SRB assay
Assay type: functional
Details: NCI-H157, 48 h, read-out: GI
Method in brief: as §1

| SMILES | inhibition of growth at 0.1 µM [%] |
| --- | --- |
| Cc1ccc(C2=Nn3c(nnc3-c3ccncc3)SC2)cc1 | 50.3 |
| COc1cccc(C2=Nn3c(nnc3-c3ccncc3)SC2)c1 | 43.1 |
| Clc1cccc(C2=Nn3c(nnc3-c3ccncc3)SC2)c1 | 57.4 |
| Clc1ccc(C2=Nn3c(nnc3-c3ccncc3)SC2)cc1Cl | 59.4 |

Test system: not listed separately
Assay: Anticancer activity against Syrian golden hamster BHK21 cells at 1 uM after 48 hrs by SRB assay
Assay type: functional
Details: Mesocricetus auratus, BHK-21, 48 h; read-out: GI
Method in brief: as §1

| SMILES | inhibition of growth at 1 µM [%] |
| --- | --- |
| Cc1ccc(C2=Nn3c(nnc3-c3ccncc3)SC2)cc1 | 62 |
| COc1cccc(C2=Nn3c(nnc3-c3ccncc3)SC2)c1 | 66.7 |
| Clc1cccc(C2=Nn3c(nnc3-c3ccncc3)SC2)c1 | 50.3 |
| Clc1ccc(C2=Nn3c(nnc3-c3ccncc3)SC2)cc1Cl | 56.5 |

Test system: not listed separately
Assay: Anticancer activity against Syrian golden hamster BHK21 cells at 0.1 uM after 48 hrs by SRB assay
Assay type: functional
Details: Mesocricetus auratus, BHK-21, 48 h; read-out: GI
Method in brief: as §1

| SMILES | inhibition of growth at 0.1 µM [%] |
| --- | --- |
| Cc1ccc(C2=Nn3c(nnc3-c3ccncc3)SC2)cc1 | 53.1 |
| COc1cccc(C2=Nn3c(nnc3-c3ccncc3)SC2)c1 | 52.4 |
| Clc1cccc(C2=Nn3c(nnc3-c3ccncc3)SC2)c1 | 46.2 |
| Clc1ccc(C2=Nn3c(nnc3-c3ccncc3)SC2)cc1Cl | 52.8 |

Test system: NCI-H157
Assay: Anticancer activity against human NCI-H157 cells at 1 uM after 48 hrs by SRB assay
Assay type: functional
Details: NCI-H157, 48 h, read-out: GI
Method in brief: as §1

| SMILES | inhibition of growth at 1 µM [%] |
| --- | --- |
| Cc1ccc(C2=Nn3c(nnc3-c3ccncc3)SC2)cc1 | 53.2 |
| COc1cccc(C2=Nn3c(nnc3-c3ccncc3)SC2)c1 | 47.5 |
| Clc1cccc(C2=Nn3c(nnc3-c3ccncc3)SC2)c1 | 60.8 |
| Clc1ccc(C2=Nn3c(nnc3-c3ccncc3)SC2)cc1Cl | 63.5 |
